In ChEMBL document CHEMBL4428090, “Modeling, Synthesis, and Biological Evaluation of Potential Retinoid X Receptor (RXR)-Selective Agonists: Analogues of 4-[1-(3,5,5,8,8-Pentamethyl-5,6,7,8-tetrahydro-2-naphthyl)ethynyl]benzoic Acid (Bexarotene) and 6-(Ethyl(5,5,8,8-tetrahydronaphthalen-2-yl)amino)nicotinic Acid (NEt-TMN)” (J Med Chem, 2016):
Activity calls are given as the source filed them. The rule behind the calls is not given here.

Columns and labels:
[1] = molecular target: T1, Retinoic acid receptor RXR-alpha (Homo sapiens) (UniProt P19793); experiment: Agonist activity at human RXRalpha expressed in human HCT116 cells assessed as increase in RXRE-mediated transcription at 25 nM incubated for 24 hrs by RXRE luciferase reporter gene assay relative to bexarotene; assay type: cell-based
T1 sequence (whole entry): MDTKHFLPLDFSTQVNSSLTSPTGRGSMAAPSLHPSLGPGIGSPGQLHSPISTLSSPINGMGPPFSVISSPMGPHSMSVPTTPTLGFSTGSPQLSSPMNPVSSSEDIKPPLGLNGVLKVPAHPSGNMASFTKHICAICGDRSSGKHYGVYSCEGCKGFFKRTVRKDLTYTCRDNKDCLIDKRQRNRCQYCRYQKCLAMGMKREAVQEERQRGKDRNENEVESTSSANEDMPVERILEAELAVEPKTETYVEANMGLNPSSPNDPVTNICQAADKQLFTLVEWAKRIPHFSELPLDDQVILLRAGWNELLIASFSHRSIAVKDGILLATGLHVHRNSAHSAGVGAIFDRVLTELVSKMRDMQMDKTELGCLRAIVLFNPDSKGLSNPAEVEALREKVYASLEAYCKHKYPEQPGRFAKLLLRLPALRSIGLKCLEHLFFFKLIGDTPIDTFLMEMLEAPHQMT
In short: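 HCT-116 cells (80,000/well) co-transfected for 24 h with 250 ng RXRE-luciferase reporter (DR1 element from the rat cellular retinol binding protein II gene), 25 ng pSG5-human RXRα and 20 ng renilla. Dosed 24 h at 25, 100 or 1000 nM final; ethanol or DMSO vehicle 0.1%. Dual-luciferase read-out. Three independent assays in triplicate; bexarotene = 100%.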

[2] = molecular target: T2, Retinoid X receptor (Homo sapiens, UniProt P28702+P48443+P19793); experiment: Agonist activity at human RXR binding domain and activation domain expressed in human HCT116 cells assessed as rexinoid activity incubated for 24 hrs by luciferase reporter gene based mammalian two-hybrid assay; assay type: cell-based
T2 sequence (P28702 whole entry): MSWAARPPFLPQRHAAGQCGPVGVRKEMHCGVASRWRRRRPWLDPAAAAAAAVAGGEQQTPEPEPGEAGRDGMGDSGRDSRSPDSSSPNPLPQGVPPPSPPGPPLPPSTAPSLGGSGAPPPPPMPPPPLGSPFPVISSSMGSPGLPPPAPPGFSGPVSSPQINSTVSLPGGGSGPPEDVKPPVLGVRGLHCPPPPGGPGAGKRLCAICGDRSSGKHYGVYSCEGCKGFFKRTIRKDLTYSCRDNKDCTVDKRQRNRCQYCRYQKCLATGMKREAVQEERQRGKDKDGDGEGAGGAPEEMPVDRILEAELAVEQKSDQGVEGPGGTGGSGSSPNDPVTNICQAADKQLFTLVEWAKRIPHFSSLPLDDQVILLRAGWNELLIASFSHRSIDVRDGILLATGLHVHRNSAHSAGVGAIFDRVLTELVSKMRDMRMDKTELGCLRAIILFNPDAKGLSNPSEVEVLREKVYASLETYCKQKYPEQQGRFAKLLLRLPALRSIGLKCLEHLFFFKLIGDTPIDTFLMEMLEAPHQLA
T2 sequence (P48443 whole entry): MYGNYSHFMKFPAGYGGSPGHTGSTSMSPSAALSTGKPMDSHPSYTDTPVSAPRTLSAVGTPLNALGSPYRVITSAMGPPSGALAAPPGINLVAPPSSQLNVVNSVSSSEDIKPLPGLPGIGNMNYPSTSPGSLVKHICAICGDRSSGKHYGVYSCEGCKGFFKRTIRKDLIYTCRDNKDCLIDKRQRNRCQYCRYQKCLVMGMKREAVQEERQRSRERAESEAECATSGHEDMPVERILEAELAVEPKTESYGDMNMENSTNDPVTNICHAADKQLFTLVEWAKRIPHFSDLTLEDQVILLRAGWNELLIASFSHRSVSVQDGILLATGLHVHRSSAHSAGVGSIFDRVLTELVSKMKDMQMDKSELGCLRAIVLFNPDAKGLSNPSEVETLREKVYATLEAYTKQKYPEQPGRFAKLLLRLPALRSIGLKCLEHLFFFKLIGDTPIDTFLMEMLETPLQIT
T2 sequence (P19793 whole entry): T1 sequence (whole entry)

[3] = molecular target: Retinoid X receptor (Homo sapiens) (UniProt P28702+P48443+P19793); experiment: Agonist activity at human RXR binding domain and activation domain expressed in human HCT116 cells assessed as rexinoid activity at 1000 nM incubated for 24 hrs by luciferase reporter gene based mammalian two-hybrid assay relative to bexarotene; assay type: cell-based
In short: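 HCT-116 cells plated overnight (80,000/well, DMEM with 10% FBS), co-transfected for 24 h with human RXR binding-domain (bait) and activation-domain (prey) vectors, pFR-Luc Gal4 reporter and renilla control. Treated 24 h at 25, 100 or 1000 nM final; vehicle ethanol or DMSO 0.1%. Dual-luciferase read-out. Three independent assays in triplicate; bexarotene set to 100%.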

[4] = system: HuT78; experiment: Inhibition of HDAC1 gene expression in human HUT78 cells at 100 nM incubated for 48 hrs by quantitative real-time PCR method; assay type: functional
In short: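 Hut78 cells resuspended in RPMI with 1% FBS, plated 750,000/well and dosed at 100 nM for 48 h. Total RNA extracted, 0.5 µg DNase-treated RNA reverse-transcribed, then qPCR for HDAC1. Quantified by ΔΔCt, normalized to GAPDH and relative to vehicle-treated cells (2^-ΔΔCt).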

[5] = molecular target: T1, Retinoic acid receptor RXR-alpha (Homo sapiens); experiment: Agonist activity at human RXRalpha expressed in human HCT116 cells assessed as increase in RXRE-mediated transcription incubated for 24 hrs by RXRE luciferase reporter gene assay; assay type: cell-based

| Compound | Activity [1] [%] | EC50 [2] [nM] | Activity [3] [%] | inhibition [4] | Activity [5] | inhibition at 0.1 µM ([4]; HuT78, 48 h) [%] |
| --- | --- | --- | --- | --- | --- | --- |
| CCN(c1ccc(C(=O)O)c(F)c1)c1cc2c(cc1C)C(C)(C)CCC2(C)C | 27 to 66 | 33.8 | 51 to 56 | – | – | – |
| CCN(c1ccc(C(=O)O)cc1)c1cc2c(cc1C)C(C)(C)CCC2(C)C | 27 to 66 | 7.9 | 51 to 56 | – | – | – |
| CCN(c1ccc2c(c1)C(C)(C)CCC2(C)C)c1ccc(C(=O)O)cn1 | 27 to 66 | 13.8 | 35 to 58 | inactive | – | – |
| CCN(c1ccc2c(c1)C(C)(C)CCC2(C)C)c1cnc(C(=O)O)cn1 | – | 364.3 | 35 to 58 | – | inactive | – |
| CCN(c1ncc(C(=O)O)cn1)c1cc2c(cc1C)C(C)(C)CCC2(C)C | 27 to 66 | 18.2 | 35 to 58 | – | – | 28 |
